Assay results reported in the EternaBench riboswitch data.

Experiments:
MS2 coat protein [1] = experiment: apparent Kd, MS2 coat protein; higher = weaker binding; RNA-MaP array; theophylline 2 mM where present
Procedure, shortened: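 Green signal was scaled to red-channel RNA signal and control-cluster median Fmax, and the apparent Kd was taken as the median of filtered per-cluster binding-curve fits. The binding series used SNAP-549-labelled MS2 coat protein from 0.7 or 1.5 nM, doubling to 3 µM, on designs transcribed by stalled E. coli RNA polymerase on Illumina sequencing-chip clusters. Each series ran without and then with constant ligand in 100 mM Tris-HCl pH 7.5, 80 mM KCl, 4 mM MgCl2, BSA, DTT, yeast tRNA and Tween-20.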

MS2 coat protein [2] = experiment: apparent Kd, MS2 coat protein; higher = weaker binding; RNA-MaP array
Procedure, shortened: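 Apparent Kd values come from the median of binding-curve fits to single clusters. To obtain them, designed RNAs transcribed on an Illumina sequencing chip from sequenced DNA templates were incubated at room temperature with fluorescently labeled MS2 coat protein at 1.5 nM to 3 μM, with or without input ligand, for 0.8–1.5 h at the lowest and 10–20 min at the highest concentrations. Designs measured on fewer than 10 clusters were excluded.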

[3] = designed as: OFF switch for theophylline, no ligand
[4] = ligand present: theophylline, designed as: OFF switch for theophylline
[5] = designed as: ON switch for theophylline, no ligand
[6] = ligand present: theophylline, designed as: ON switch for theophylline

Sequence | apparent Kd (MS2 coat protein [1]; [3]) [nM] | apparent Kd (MS2 coat protein [1]; [4]) [nM] | also measured
UUAUUUAUAAUGGAUACCAGUAUAAUGGCCGCAAAUCCUGACAUGAGGAUCACCCAUGUAUGCCCUUGGCAGCUGUUAUGGGUUU | 41.1 | 57.6 | 
GAAAGAUGAGGCGGCAGUACCGAUGUCGAUACCAGCAUGAACAAAUGCCCUUGGCAGCGACAUGAGGAUCACCCAUGUAUCUGCG | 11.3 | 127 | 
CUCUGGUGCUGAGUGAGUGUCGUGACUGAUACCAGAUGCCUUUACAUCCCUUGGCAGCAGUACAUGAGGAUCACCCAUGUAUUCC | 22.1 | 182 | 
ACAUGAGGAUCACCCAUGUUCCUCGCCGAUACCAGUGAAGAAUUACGCCCUUGGCAGCGGAAUGAGUGUUUUGGAGAUGAGGUAC | 62.4 | 107 | 
GAUGAACAUACUGAUACCAGUGUACUGACAUGAGGAUCACCCAUGUUGGGUUUUGUUGUACACCCUUGGCAGCAGAAUGUUUAUC | 72.2 | 78.9 | 
ACAUGUCUUAUAGAUACCAGACAGGACAUGAGGAUCACCCAUGUAAUGUAUACAUGCAGAGUCCCUUGGCAGCUAAGGUCAUAGA |  |  | apparent Kd (MS2 coat protein [1]; [5]): 77.6 nM; apparent Kd (MS2 coat protein [1]; [6]): 66.3 nM
CCUAGCACACAUGAUACCAGCGACAUGAGGAUCACCCAUGUACGGCGUGUAUCGCAAGGUUGCCCUUGGCAGCAUGAUAGUGCUG | 14.4 | 182 | 
ACAUGAGGAUCACCCAUGUAAAUCCUCGAUACCAGCCAAAGGAGAGGCCCUUGGCAGCGGAAAGGCCGGGUAUAAAUGUCCGGCC |  |  | apparent Kd (MS2 coat protein [1]; [5]): 134 nM; apparent Kd (MS2 coat protein [1]; [6]): 126 nM
UCGUGUAUAUCGGAUACCAGUGAAAUCGAUACAUGAGGAUCACCCAUGUGAGAGGAUGUACACCCUUGGCAGCUGUAUAUAUCUG |  |  | apparent Kd (MS2 coat protein [1]; [5]): 24.3 nM; apparent Kd (MS2 coat protein [1]; [6]): 13.6 nM
UCGACAGUGAACGAUACCAGCGUCACGUGGCCGGUGGUCACAUGAGGAUCACCCAUGUAACGCCCUUGGCAGCGUGCACGUAUCA | 20.6 | 182 | 
GUUAUAUUAAUUGAUACCAGCGAGAAAACAUGAGGAUCACCCAUGUUCGCCCAUGUUAAGCGCCCUUGGCAGCAAUUUUAUUAGC | 30.6 | 91.6 | 
UAUAUAUGGAUGGAUACCAGCAGAGAAAACGUUUAUCCUAACAUGAGGAUCACCCAUGUAUGCCCUUGGCAGCUGUUUAUAUAUA | 26.6 | 29.1 | 
ACAUGAGGAUCACCCAUGUUCCUCAUUGAUACCAGUGAAUUUAGACGCCCUUGGCAGCGAGUUUUUGAAGAAGAAGUUUUUUUUU | 545 | 1080 | 
GAGCUGAUGUAGAGCCUUUAGUUCUGAGAUACCAGUACAGAAAUGUACCCUUGGCAGCUCAGCUUUACAUGAGGAUCACCCAUGU | 19 | 23.7 | 
AUAUUAGACCUGGAUACCAGCGACAUGAGGAUCACCCAUGUAUGUGCAUCUGCCAUGAUAUGCCCUUGGCAGCCACCGAGGUCGU | 11.4 | 19.1 | 
GAUAGUUGAUGGGAUACCAGCCUACACAUGAGGAUCACCCAUGUGAUUCGUGUACGACUGGGCCCUUGGCAGCCCAUAUUGUGUA |  |  | apparent Kd (MS2 coat protein [1]; [5]): 107 nM; apparent Kd (MS2 coat protein [1]; [6]): 55.1 nM
UUUAAAAUAACAGAUACCAGCGUGUUAUAAAACAUGAGGAUCACCCAUGUAGUGAUCAAGCGCCCUUGGCAGCUGGUAUUUUAGG |  |  | apparent Kd (MS2 coat protein [1]; [5]): 151 nM; apparent Kd (MS2 coat protein [1]; [6]): 167 nM
UGCGUACAUGAGGAUCACCCAUGUAUAGAUACCAGUCACCCAUGUGGCCCUUGGCAGCUAACAUGAGGAUCACUACAUGAGGAUC | 34.5 | 141 | 
AGCGACAUGCAUGAUACCAGCUACAUGAGGAUCACCCAUGUACGUCAGUAAUGACUGUGUAGCCCUUGGCAGCAUAGAGCAUGUA | 17.5 | 44.5 | 
AGCACAUGAGGAUCACCCAUGUGAGGUGAUACCAGUGAGAAGAAGCACCCUUGGCAGCACUUGGGUACAUGAGGAUCACCCAUGU | 58.9 | 169 | 
AGACAUGUAAGAUAAUUGACUUUUACAGAUACCAGACUGUCUAAUGUCCCUUGGCAGCUGCAUUACAUGAGGAUCACCCAUGUUA | 19.2 | 17.9 | 
CCCAACAGUGAUGCCGGUGUUGGUGGUGAUACCAGCGUCUUAUGGCGCCCUUGGCAGCACCAACAUGAGGAUCACCCAUGUGAAA |  |  | apparent Kd (MS2 coat protein [1]; [5]): 55.2 nM; apparent Kd (MS2 coat protein [1]; [6]): 409 nM
GAUGAACUAUUUGAUACCAGACUACAUGAGGAUCACCCAUGUGAGUUUCCUCCUCUGCCAGUCCCUUGGCAGCAAAUAGUUUAUC | 56.5 | 148 | 
AAAGGUCAGGAGAAGGUGCCUCUAUUACGUCGGCAAGGAUAUCCACAGCGGGCGAUUAUGCGUACAUGAGGAUCACCCAUGUUA |  |  | apparent Kd (MS2 coat protein [2]; designed as: OFF switch for flavin mononucleotide, no ligand): 92.3 nM; apparent Kd (MS2 coat protein [2]; ligand present: flavin mononucleotide, designed as: OFF switch for flavin mononucleotide): 43.5 nM
AAACUACGACAUGAGGAUCACCCAUGUACUCCGCUAACUACACAGGAUAUAGUGAGGCCAGAGCUCUAGAAGGGUGUUAAUACG |  |  | apparent Kd (MS2 coat protein [2]; designed as: ON switch for flavin mononucleotide, no ligand): 40.3 nM; apparent Kd (MS2 coat protein [2]; ligand present: flavin mononucleotide, designed as: ON switch for flavin mononucleotide): 28.2 nM
UGCGAUGAACCUGAUACCAGAUGUAUUUGCUCCUCGGACAACAUGAGGAUCACCCAUGUCAUCCCUUGGCAGCAGGAGCGAAAGC |  |  | apparent Kd (MS2 coat protein [2]; [3]): 11.9 nM; apparent Kd (MS2 coat protein [2]; [4]): 44.1 nM
